This is an account of results in ChEMBL document CHEMBL1137658, “Effect of caspofungin on metabolite profiles of Aspergillus species determined by nuclear magnetic resonance spectroscopy” (2007).

≈ marks a conversion by molar mass, not a printed value.

Test [1] concerns Aspergillus terreus. The test can be described thus: Inhibition of metabolite production in Aspergillus terreus isolate 04-188-2548 assessed as lowest drug concentration required to inhibit 50% ethanol, fumarate, malate production after 48 hrs in presence of 2 % glucose by NMR spectroscopy. Format: functional. In short, it runs like this:
(§1)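 Cultures grown in RPMI 1640-2% glucose-MOPS with drug series, 48 h. Culture media analysed by 600-MHz ¹H NMR. MEP taken from stack plots and peak integrals of resolved resonances, as lowest drug concentration suppressing nutrient use or metabolite production by ≥50%. Alternative MEP: lowest concentration raising fumarate >50%.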

Test [2] has as its system Aspergillus flavus. The test can be described thus: Antifungal activity against Aspergillus flavus isolate 05-314-1100 after 48 hrs by broth microdilution method. Format: functional. The settings on record: isolate 05-314-1100, 48 h.
For test [3], the system named is Aspergillus nidulans. Description: Inhibition of metabolite production in Aspergillus nidulans isolate 05-326-1785 assessed as lowest drug concentration required to inhibit 50% fumarate production after 72 hrs in presence of 2 % glucose by NMR spectroscopy. Format: functional. Summed up: (§2)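 A. nidulans grows slowly, so spectra were recorded after 72 h incubation in RPMI 1640-2% glucose-MOPS with drug dilutions. 600-MHz ¹H NMR of culture medium. Fumarate peak integrals plotted against drug concentration. MEP = lowest concentration with ≥50% fall in fumarate.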

Test [4] relates to Aspergillus niger. The test can be described thus: Inhibition of metabolite production in Aspergillus niger isolate 05-290-2479 assessed as lowest drug concentration required to inhibit 50% citrate production after 48 hrs in presence of 2 % glucose by NMR spectroscopy. Format: functional. Summed up: as §1
For test [5], the system named is Aspergillus fumigatus. The test can be described thus: Inhibition of metabolite production in Aspergillus fumigatus ATCC 204305 assessed as lowest drug concentration required to inhibit 50% glycine betain, fumarate, malate production after 48 hrs in presence of 2 % glucose by NMR spectroscopy. Type of test: functional. In short, it runs like this:
as §1

The subject of test [6] is Aspergillus fumigatus. The test can be described thus: microbe, parasite or virus in culture. The settings on record: ATCC 204305, 72 h.
Test [7] relates to Aspergillus nidulans. Description: Antifungal activity against Aspergillus nidulans isolate 00-202661 after 72 hrs by broth microdilution method. The settings on record: isolate 00-202661, 72 h. Format: functional. In short, it runs like this:
(§3)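 Modified CLSI M38-A broth microdilution in RPMI 1640 with l-glutamine, 2% glucose (not 0.2%), MOPS pH 7. Serial drug dilutions 0.03125 to 16 μg/ml in microtiter plates stored at −70°C up to 3 weeks. Run in duplicate. MIC = lowest concentration completely inhibiting visible growth.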

The test system of test [8] is Aspergillus fumigatus. Description: microbe, parasite or virus in culture. The note with it: isolate 06-067-1639, 48 h.
Test [9] deals with Aspergillus fumigatus. Description: microbe, parasite or virus in culture. The settings on record: ATCC 204305, 48 h.
Test [10] relates to Aspergillus flavus. Description: Inhibition of metabolite production in isolate Aspergillus flavus 05-314-1100 assessed as lowest drug concentration required to inhibit 50% fumarate, malate production after 48 hrs in presence of 2 % glucose by NMR spectroscopy. Format: functional, isolate  05-314-1100. Summed up:
as §1

Test [11] has as its system Aspergillus niger. Description: Antifungal activity against Aspergillus niger isolate 05-290-2479 after 48 hrs by broth microdilution method. Type of test: functional. The note with it: isolate 05-290-2479, 48 h. In short, it runs like this: as §3
Background: Dilution methods test growth across graded concentrations, often in twofold steps.

The test system of test [12] is Aspergillus flavus. The test can be described thus: Antifungal activity against Aspergillus flavus ATCC 204304 after 48 hrs by broth microdilution method. Format: functional. The settings on record: ATCC 204304, 48 h. In short, it runs like this:
as §3

The test system of test [13] is Aspergillus fumigatus. The test can be described thus: Inhibition of metabolite production in Aspergillus fumigatus isolate 06-067-1639 assessed as lowest drug concentration required to inhibit 50% glycine betaine, fumarate, malate production after 48 hrs in presence of 2 % glucose by NMR spectroscopy. Type of test: functional. Summed up: as §1
The subject of test [14] is Aspergillus terreus. Description: Inhibition of metabolite production in Aspergillus terreus isolate 06-059-2428 assessed as lowest drug concentration required to inhibit 50% ethanol production after 48 hrs in presence of 2 % glucose by NMR spectroscopy. Format: functional. In short, it runs like this: as §1
Test [15] relates to Aspergillus flavus. Description: Increase in metabolite production in Aspergillus flavus isolate 05-314-1100 assessed as lowest drug concentration required to increase >50% fumarate production after 48 hrs in presence of 2 % glucose by NMR spectroscopy. Type of test: functional. Summed up:
as §1

In test [16] the test system is Aspergillus fumigatus. Description: Inhibition of metabolite production in Aspergillus fumigatus ATCC 204305 assessed as lowest drug concentration required to inhibit 50% fungal metabolite production after 72 hrs in presence of 2 % glucose by NMR spectroscopy. Type of test: functional. Summed up: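 Caspofungin dilutions with A. fumigatus ATCC 204305 in RPMI 1640-2% glucose-MOPS, incubated 72 h. ¹H NMR of medium. MEP = lowest concentration giving ≥50% fall in malate, glycine betaine or fumarate peak areas.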

Test [17] relates to Aspergillus flavus. The test can be described thus: Inhibition of metabolite production in Aspergillus flavus ATCC 204304 assessed as lowest drug concentration required to inhibit 50% fumarate, malate production after 48 hrs in presence of 2 % glucose by NMR spectroscopy. Type of test: functional. In short, it runs like this:
as §1

Test [18] has as its system Aspergillus terreus. Description: Antifungal activity against Aspergillus terreus isolate 06-059-2428 after 48 hrs by broth microdilution method. The settings on record: isolate 06-059-2428, 48 h. Format: functional. Summed up: as §3
Test [19] concerns Aspergillus terreus. The test can be described thus: Antifungal activity against Aspergillus terreus isolate 04-188-2548 after 48 hrs by broth microdilution method. Format: functional. The note with it: isolate 04-188-2548, 48 h.
Test [20] relates to Aspergillus niger. The test can be described thus: Inhibition of metabolite production in Aspergillus niger isolate 05-112-3701 assessed as lowest drug concentration required to inhibit 50% citrate production after 48 hrs in presence of 2 % glucose by NMR spectroscopy. Type of test: functional. In short, it runs like this:
as §1

For test [21], the system named is Aspergillus niger. The test can be described thus: Antifungal activity against Aspergillus niger isolate 05-112-3701 after 48 hrs by broth microdilution method. Type of test: functional. The note with it: isolate 05-112-3701, 48 h. In short, it runs like this:
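CLSI M38-A broth microdilution, modified to use RPMI 1640 with 2% glucose (instead of 0.2%), 0.3 g/liter l-glutamine and 0.165 M MOPS at pH 7. Drug twofold dilutions 0.03125–16 μg/ml. Run in duplicate. MIC is the lowest concentration with no visible growth. For the lipopeptide, MEC is read at 48 h as the lowest concentration giving aberrant hyphae under an inverted microscope.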

Test [22] deals with Aspergillus nidulans. Description: Inhibition of metabolite production in Aspergillus nidulans isolate 00-202661 assessed as lowest drug concentration required to inhibit 50% fumarate production after 72 hrs in presence of 2 % glucose by NMR spectroscopy. Type of test: functional. Summed up:
as §2

For test [23], the system named is Aspergillus nidulans. Description: Antifungal activity against Aspergillus nidulans isolate 05-326-1785 after 72 hrs by broth microdilution method. Type of test: functional. The note with it: isolate 05-326-1785, 72 h. In short, it runs like this:
as §3

As for `C[C@@H]1[C@H](O)[C@@H](C)/C=C/C=C/C=C/C=C/C=C/C=C/C=C/[C@H](O[C@@H]2O[C@H](C)[C@@H](O)[C@H](N)[C@@H]2O)C[C@@H]2O[C@](O)(C[C@@H](O)C[C@@H](O)[C@H](O)CC[C@@H](O)C[C@@H](O)CC(=O)O[C@H]1C)C[C@H](O)[C@H]2C(=O)O` [AMPHOTERICIN B], the Activity in the test with Aspergillus terreus [1] turned out to be 2 µg/mL; in the test on Aspergillus nidulans [3], 0.5 µg/mL; in the test with Aspergillus niger [4], 0.125 µg/mL; in the test on Aspergillus fumigatus [5], 0.25 µg/mL; in the test on Aspergillus flavus [10], 2 µg/mL; in the test with Aspergillus fumigatus [13], 0.5 µg/mL. In addition, the Activity with Aspergillus terreus [14] turned out to be 0.06 µg/mL; in the test on Aspergillus flavus [15], 0.06 µg/mL; in the test on Aspergillus fumigatus [16], 1 µg/mL; in the test on Aspergillus flavus [17], 2 µg/mL; with Aspergillus niger [20], 0.25 µg/mL; in the test with Aspergillus nidulans [22], 0.25 µg/mL. Also, the MIC against Aspergillus flavus [2] amounted to 4 µg/mL (≈ 4.33 µM); in the test on Aspergillus fumigatus [6], 1 µg/mL (≈ 1.08 µM); in the test with Aspergillus nidulans [7], 1 µg/mL (≈ 1.08 µM); in the test on Aspergillus fumigatus [8] it was 1 µg/mL (≈ 1.08 µM); with Aspergillus fumigatus [9] it was 1 µg/mL (≈ 1.08 µM); against Aspergillus niger [11], 0.25 µg/mL (≈ 0.271 µM). Also, the MIC in the test on Aspergillus flavus [12] worked out at 8 µg/mL (≈ 8.66 µM); against Aspergillus terreus [18], 1 µg/mL (≈ 1.08 µM); in the test on Aspergillus terreus [19] it was 2 µg/mL (≈ 2.16 µM); with Aspergillus niger [21] it was 0.5 µg/mL (≈ 0.541 µM); against Aspergillus nidulans [23], 0.5 µg/mL (≈ 0.541 µM).
